Active and inactive are the calls of the source. The calls are words filed in the database; no cut-off is given here.

For assay [1], the target named is T1, Beta-2 adrenergic receptor (Homo sapiens, UniProt P07550). Put plainly: Displacement of [3H]-CGP 12177 from human beta-2 adrenergic receptor expressed in CHOK1 cells. In kind it is cell-based, CHO-K1.
Target sequence in this assay (P07550 whole entry): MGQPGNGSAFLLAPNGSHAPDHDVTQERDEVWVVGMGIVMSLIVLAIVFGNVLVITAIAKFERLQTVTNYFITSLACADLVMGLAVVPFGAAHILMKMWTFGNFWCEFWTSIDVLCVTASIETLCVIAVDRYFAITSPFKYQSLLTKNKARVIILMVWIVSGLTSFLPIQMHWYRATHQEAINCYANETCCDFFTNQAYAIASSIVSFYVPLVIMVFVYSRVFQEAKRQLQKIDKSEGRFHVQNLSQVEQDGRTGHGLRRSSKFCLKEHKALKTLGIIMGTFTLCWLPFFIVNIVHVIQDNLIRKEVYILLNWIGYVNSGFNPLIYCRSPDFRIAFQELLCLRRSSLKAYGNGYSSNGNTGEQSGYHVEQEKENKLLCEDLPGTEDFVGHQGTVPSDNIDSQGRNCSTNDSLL
Assay [2] concerns the target T2, Beta-3 adrenergic receptor (Homo sapiens, UniProt P13945). Put plainly: Displacement of [3H]-CGP 12177 from human beta-3 adrenergic receptor expressed in CHOK1 cells. In kind it is cell-based, CHO-K1. A general note: Displacement assays read how much labelled ligand stays bound in the presence of the test substance.
Target sequence in this assay (P13945 whole entry): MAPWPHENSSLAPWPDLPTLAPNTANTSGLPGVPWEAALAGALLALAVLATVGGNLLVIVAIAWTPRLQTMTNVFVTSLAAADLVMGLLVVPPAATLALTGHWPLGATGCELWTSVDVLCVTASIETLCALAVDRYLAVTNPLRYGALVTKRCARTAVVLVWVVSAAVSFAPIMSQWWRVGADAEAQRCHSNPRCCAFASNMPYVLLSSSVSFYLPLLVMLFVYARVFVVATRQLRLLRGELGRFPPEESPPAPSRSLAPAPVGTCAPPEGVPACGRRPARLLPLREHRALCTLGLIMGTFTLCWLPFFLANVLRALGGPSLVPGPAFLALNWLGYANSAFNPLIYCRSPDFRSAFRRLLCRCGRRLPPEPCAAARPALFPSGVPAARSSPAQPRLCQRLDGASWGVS
Assay [3] has as its target T3, Beta-1 adrenergic receptor (Homo sapiens, UniProt P08588). The assay is described as follows: Antagonist activity at human beta-1 adrenergic receptor site 1 expressed in cimeterol-stimulated CHO-K1 cells assessed as CRE-SPAP level by […]. In kind it is functional, cell-based.
The target in assay [4] is T1, Beta-2 adrenergic receptor. Put plainly: Antagonist activity at human beta-2 adrenergic receptor expressed in salbutamol-stimulated CHO-K1 cells assessed as CRE-SPAP level by […]. The assay is classed as functional, cell-based.
Target sequence in this assay (P07550 whole entry): as the sequence (P07550 whole entry) above
The target in assay [5] is T2, Beta-3 adrenergic receptor. Put plainly: Antagonist activity at human beta-3 adrenergic receptor expressed in fenoterol-stimulated CHOK1 cells assessed as CRE-SPAP level by […]. The assay is classed as functional, cell-based, CHO-K1. The method in brief: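 CHO-K1 cells stably co-expressing human β3-AR (790 fmol/mg protein) and a six-CRE SPAP reporter, grown to confluence. Fenoterol was the stimulating agonist. SPAP secreted into the medium was measured 5–6 h after agonist addition. Fixed antagonist concentrations of 10, 100 or 1000 nM were used. The Stephenson partial-agonist method was used where partial agonism occurred.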
Target sequence in this assay (P13945 whole entry): as the sequence (P13945 whole entry) above

Assay [6] addresses T3, Beta-1 adrenergic receptor. Put plainly: biochemical.
In assay [7] the target is T3, Beta-1 adrenergic receptor. Put plainly: Antagonist activity at human beta-1 adrenergic receptor site 2 expressed in CGP 12177-stimulated CHO-K1 cells assessed as CRE-SPAP level by […].
Assay [8] concerns the target T1, Beta-2 adrenergic receptor. The assay is described as follows: Binding affinity to human beta-2 adrenergic receptor expressed in CHOK1 cells at 3 nM after 18 hrs by confocal imaging. The settings on record: CHO-K1. In kind it is cell-based. The method in brief:
(§1)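 Live confocal imaging at room temperature in HEPES-buffered saline. CHO-K1 cells expressing human β2-AR were grown at least 18 h to 80–100% confluence. Where used, antagonists (ICI 118551 1–100 nM; CGP 20712A) were preincubated for 30 min, then 3 nM fluorescent ligand was added for 10 min. Imaging was done in its continued presence, with 633 nm excitation and emission through a 650 nm long-pass filter. Control CHO-K1 cells lacked the receptor.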
Target sequence in this assay (P07550 whole entry, looked up): as the sequence (P07550 whole entry) above

For assay [9], the target named is T1, Beta-2 adrenergic receptor. The assay is described as follows: Binding affinity to human beta-2 adrenergic receptor expressed in CHOK1 cells at 3 nM preincubated with 1 to 100 nM beta-2 adrenergic receptor antagonist ICI 118551 for 30 mins measured after 18 hrs by confocal imaging. The assay is classed as cell-based. As to conditions: CHO-K1. In short, it runs like this: as §1
Target sequence in this assay (P07550 whole entry, looked up): as the sequence (P07550 whole entry) above

Assay [10] addresses T1, Beta-2 adrenergic receptor. Put plainly: Binding affinity to human beta-2 adrenergic receptor expressed in CHOK1 cells at 3 nM preincubated with > 10 uM beta-1 adrenergic receptor antagonist CGP 20712A for 30 mins measured after 18 hrs by confocal imaging. In kind it is cell-based. As to conditions: CHO-K1. The method in brief: as §1
Target sequence in this assay (P07550 whole entry, looked up): as the sequence (P07550 whole entry) above
Assay [11] has as its target T2, Beta-3 adrenergic receptor. The assay is described as follows: Partial agonist activity at human beta-3 adrenergic receptor expressed in CHOK1 cells assessed as CRE-SPAP production at 1 uM by […] relative to 10 uM isoprenaline. In kind it is functional, cell-based. The settings on record: CHO-K1. In short, it runs like this: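 CHO-K1 cells co-expressing human β3-AR and a CRE-SPAP reporter. SPAP secretion was measured 5–6 h after ligand addition. The response to 1 μM ligand alone is expressed as a percentage of the response to 10 μM isoprenaline within the same experiment. Values are mean ± SE of n separate experiments.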
Target sequence in this assay (P13945 whole entry, looked up): as the sequence (P13945 whole entry) above

T3 sequence (P08588 whole entry): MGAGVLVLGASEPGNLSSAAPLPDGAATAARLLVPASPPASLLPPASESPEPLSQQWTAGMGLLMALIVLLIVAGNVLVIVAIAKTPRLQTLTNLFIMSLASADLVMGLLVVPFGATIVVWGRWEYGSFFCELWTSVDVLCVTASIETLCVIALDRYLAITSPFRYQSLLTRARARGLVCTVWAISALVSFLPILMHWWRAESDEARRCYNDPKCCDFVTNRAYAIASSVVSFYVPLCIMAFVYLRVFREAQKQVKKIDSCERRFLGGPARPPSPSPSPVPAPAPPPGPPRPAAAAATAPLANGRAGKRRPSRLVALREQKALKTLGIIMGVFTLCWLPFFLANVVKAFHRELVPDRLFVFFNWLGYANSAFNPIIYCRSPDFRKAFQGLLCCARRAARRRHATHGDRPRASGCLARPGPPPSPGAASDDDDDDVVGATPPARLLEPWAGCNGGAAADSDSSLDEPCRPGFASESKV

For the compound `O=C(CCCCCNC(=O)COc1ccc(/C=C/c2ccc3n2[B-](F)(F)[N+]2=C(c4cccs4)C=CC2=C3)cc1)NCCNC[C@H](O)COc1cccc2ccccc12`, the Kd is 1.38 nM in assay [1]; 44.7 nM in [2]; 8.32 nM in assay [3]; 0.427 nM in [4]; 26.3 nM in assay [5]; 36.3 nM in assay [6]. In assay [7], the Kd was 91.2 nM.
In the case of `O=C(CCCCCNC(=O)COc1ccc(/C=C/c2ccc3n2[B-](F)(F)[N+]2=C(c4cccs4)C=CC2=C3)cc1)NCCCCNC[C@H](O)COc1cccc2ccccc12`, the Kd in assay [1] is 0.724 nM; in [2], 123 nM; in [3], 13.5 nM; in assay [4], 0.275 nM; in [5], 151 nM; in assay [6] it was 33.1 nM. Further, the Kd in [7] was 182 nM.
With `O=C(CCCCCNC(=O)COc1ccc(/C=C/c2ccc3n2[B-](F)(F)[N+]2=C(c4cccs4)C=CC2=C3)cc1)NCCCCCCCCNC[C@H](O)COc1cccc2ccccc12`, the dissociation constant Kd in assay [1] was 7.08 nM; in [2] it was 67.6 nM; in [3], 52.5 nM; in assay [4], 1.74 nM; in assay [5] it was 141 nM; in assay [6], 186 nM. Also, the Kd in assay [7] was 794 nM.
Regarding `O=C(CCCCCNC(=O)COc1ccc(/C=C/c2ccc3n2[B-](F)(F)[N+]2=C(c4cccs4)C=CC2=C3)cc1)NCCOCCOCCNC[C@H](O)COc1cccc2ccccc12`, the dissociation constant (Kd) in [1] is 0.617 nM; in assay [2], 81.3 nM; in assay [3], 3.47 nM; in assay [4], 0.295 nM; in assay [5] it was 107 nM; in assay [6], 17.4 nM. In assay [7], the Kd was 67.6 nM. The outcome in assay [8], in assay [9] and in [10] was inactive.
`C=CCc1ccccc1OC[C@@H](O)CNCCNC(=O)CCCCCNC(=O)COc1ccc(/C=C/c2ccc3n2[B-](F)(F)[N+]2=C(c4cccs4)C=CC2=C3)cc1`: the Kd in [1] was 2.88 nM; in assay [2], 69.2 nM; in [3] it was 46.8 nM; in assay [4] it was 1.82 nM; in [5], 41.7 nM; in assay [6], 91.2 nM. The Kd in assay [7] is 74.1 nM. Further, the Activity in [11] is 56.6%.
On to `C=CCc1ccccc1OC[C@@H](O)CNCCOCCOCCNC(=O)CCCCCNC(=O)COc1ccc(/C=C/c2ccc3n2[B-](F)(F)[N+]2=C(c4cccs4)C=CC2=C3)cc1`, for which the Kd in [1] is 0.933 nM; in assay [2], 100 nM; in assay [3] it was 7.59 nM; in assay [4] it was 0.427 nM; in assay [5], 61.7 nM; in assay [6], 22.4 nM. In assay [7], the Kd is 41.7 nM. Besides, in assay [11], the Activity turned out to be 63.5%.
For `C=CCc1ccccc1OCC(O)CNC(C)C` (stereo not drawn), the Activity in [11] stood at 62.4%.
`CC(C)NCC(O)COc1cccc2[nH]ccc12` (stereo not drawn): in assay [11], the Activity worked out at 85.2%.
Regarding `O=C(CCCCCNC(=O)COc1ccc(/C=C/c2ccc3n2[B-](F)(F)[N+]2=C(c4cccs4)C=CC2=C3)cc1)NCCNCC(O)COc1cccc2ccccc12` (racemic), the Kd is 2.75 nM in [1]; 93.3 nM in [2]; 75.9 nM in [3]; 2.57 nM in assay [4]; 63.1 nM in assay [5]; 89.1 nM in [6]. Besides, in assay [7], the Kd was 355 nM.
Consider `O=C(CCCCCNC(=O)COc1ccc(/C=C/c2ccc3n2[B-](F)(F)[N+]2=C(c4cccs4)C=CC2=C3)cc1)NCCCCNCC(O)COc1cccc2ccccc12` (racemic), for which the dissociation constant Kd in assay [1] was 1.35 nM; in assay [2], 105 nM; in [3] it was 30.9 nM; in assay [4], 0.741 nM; in assay [5], 79.4 nM; in assay [6], 56.2 nM. The Kd in assay [7] is 240 nM.
For `O=C(CCCCCNC(=O)COc1ccc(/C=C/c2ccc3n2[B-](F)(F)[N+]2=C(c4cccs4)C=CC2=C3)cc1)NCCCCCCCCNCC(O)COc1cccc2ccccc12` (racemic), the dissociation constant (Kd) is 5.75 nM in [1]; 77.6 nM in [2]; 219 nM in [3]; 2.51 nM in assay [4]; 115 nM in assay [5]; < 1000 nM in assay [7].
Consider `O=C(CCCCCNC(=O)COc1ccc(/C=C/c2ccc3n2[B-](F)(F)[N+]2=C(c4cccs4)C=CC2=C3)cc1)NCCOCCOCCNCC(O)COc1cccc2ccccc12` (racemic), for which the dissociation constant (Kd) in assay [1] was 3.31 nM; in assay [2], 295 nM; in assay [3] it was 41.7 nM; in [4] it was 0.437 nM; in assay [5], 57.5 nM; in assay [6] it was 72.4 nM. In assay [7], the equilibrium dissociation constant (Kd) was 112 nM.
For the compound `C=CCc1ccccc1OCC(O)CNCCNC(=O)CCCCCNC(=O)COc1ccc(/C=C/c2ccc3n2[B-](F)(F)[N+]2=C(c4cccs4)C=CC2=C3)cc1` (racemic), the dissociation constant (Kd) in assay [1] is 2.34 nM; in [2], 46.8 nM; in assay [3] it was 43.7 nM; in [4] it was 1.58 nM; in assay [5], 23.4 nM; in [6], 55 nM. Besides, the Kd in [7] was 120 nM. Also, the Activity in assay [11] was 60.6%.
On to `C=CCc1ccccc1OCC(O)CNCCOCCOCCNC(=O)CCCCCNC(=O)COc1ccc(/C=C/c2ccc3n2[B-](F)(F)[N+]2=C(c4cccs4)C=CC2=C3)cc1` (racemic), for which the Kd in assay [1] was 1.23 nM; in assay [2], 81.3 nM; in assay [3] it was 17.4 nM; in [4], 0.617 nM; in [5] it was 57.5 nM; in assay [6] it was 31.6 nM. For the same compound, the dissociation constant (Kd) in assay [7] is 77.6 nM. Moreover, in assay [11], the Activity is 49.6%.
Take `O=C(CCCCCNC(=O)COc1ccc(/C=C/c2ccc3n2[B-](F)(F)[N+]2=C(c4cccs4)C=CC2=C3)cc1)NCCNCC(O)COc1cccc2[nH]ccc12` (racemic): the Kd in assay [1] was 46.8 nM; in [2] it was 331 nM; in assay [3], 302 nM; in assay [4] it was 30.2 nM; in assay [5], 178 nM; in [6], 871 nM. Also, the dissociation constant Kd in assay [7] is < 1000 nM. Besides, the Activity in assay [11] stood at 49.4%.
Regarding `O=C(CCCCCNC(=O)COc1ccc(/C=C/c2ccc3n2[B-](F)(F)[N+]2=C(c4cccs4)C=CC2=C3)cc1)NCCOCCOCCNCC(O)COc1cccc2[nH]ccc12` (racemic), the Kd was 11 nM in [1]; 380 nM in assay [2]; 38 nM in assay [3]; 7.24 nM in [4]; 288 nM in assay [5]; 97.7 nM in [6]. Further, the Kd in [7] was < 1000 nM. For the same compound, the Activity in assay [11] was 53.2%.

Usually Kd stands for the concentration at which binding is half-saturated.

The values are drawn from ChEMBL document CHEMBL1828559, “Synthesis and characterization of high-affinity 4,4-difluoro-4-bora-3a,4a-diaza-s-indacene-labeled fluorescent ligands for human β-adrenoceptors” (J Med Chem, 2011).
